Results taken from ChEMBL document CHEMBL3243980, “Structural analogues of L-glutamic Acid gamma-(4-hydroxyanilide) and gamma-(3,4-dihydroxyanilde) as potential agents against melanoma” (1979).

System: B16
Experiment: Cytotoxicity against mouse B16 cells after 48 hrs
Format: functional
Conditions: B16, 48 h, read-out: ID50 (the source's name)
How it was run: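 Moderately pigmented B16 murine melanoma cells grown as monolayers in McCoy's 5A medium plus 10% fetal calf serum, in exponential growth at assay. Drug added 24 h after plating, incubation continued another 48 h. Four dose levels tested in triplicate, generally 0.1–1.0 mM (0.01–0.1 mM for one compound); ID50 reported as mM, SD within ±10% of mean.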

Row | Compound | IC50 [µM]
1 | N[C@@H](CCC(=O)Nc1ccc(O)cc1)C(=O)O | 100
2 | N[C@@H](CCC(=O)Nc1cccc(O)c1)C(=O)O | 1000
3 | N[C@@H](CCC(=O)Nc1ccc(O)c(O)c1)C(=O)O | 270
4 | COc1ccc(NC(=O)CC[C@H](N)C(=O)O)cc1 | > 1000
5 | N[C@@H](CCC(=O)Nc1ccc2c(c1)OCO2)C(=O)O | > 1000
6 | N[C@@H](CCC(=O)Nc1cc(O)ccc1O)C(=O)O | 51
7 | N[C@@H](CC(=O)Nc1ccc(O)cc1)C(=O)O | 310
8 | N[C@@H](CCC(=O)O)C(=O)Nc1ccc(O)cc1 | > 1000
9 | NCCCC(=O)Nc1ccc(O)cc1 | > 1000
10 | O=C(O)CCCC(=O)Nc1ccc(O)cc1 | > 1000
11 | O=C(CCCC(=O)Nc1ccc(O)cc1)Nc1ccc(O)cc1 | > 1000
